Sampled rows, rich in hits. Any-hit rate of the full collection: about 5.4%.
HePTP inh: human HePTP phosphatase inhibition. P35236. recombinant HePTP phosphatase activity, OD absorbance. inhibition, % at 20 µM. 110,000 tested, 0.64% active; in the data active means inhibition above about 50%;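 further: plate controls were vehicle for no effect and reference inhibitor for full effect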
Target sequence (P35236 whole entry, looked up): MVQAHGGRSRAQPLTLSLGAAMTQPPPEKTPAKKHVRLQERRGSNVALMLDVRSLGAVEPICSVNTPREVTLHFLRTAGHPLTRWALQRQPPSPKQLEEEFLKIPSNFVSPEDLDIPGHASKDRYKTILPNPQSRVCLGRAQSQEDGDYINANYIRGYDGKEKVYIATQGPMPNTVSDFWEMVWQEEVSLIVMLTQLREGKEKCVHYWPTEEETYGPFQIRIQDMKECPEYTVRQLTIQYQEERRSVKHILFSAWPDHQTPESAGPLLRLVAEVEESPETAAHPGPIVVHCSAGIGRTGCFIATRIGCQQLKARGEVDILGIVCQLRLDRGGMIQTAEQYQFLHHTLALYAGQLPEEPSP
PostGolgi yeast: growth inhibition of a yeast mutant, post-Golgi transport screen. 98,000 tested, 0.9% active. inhibition, % at 10 µM. post-Golgi transport phenotypic cell assay;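 further: yeast cells grown in 1536-well plates; yeast grown about 18 h at 30C before absorbance read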
E coli WT exp: E. coli BW25113 growth inhibition, expanded screen; growth inhibition, % at 100 µM; AID 710; OD600 absorbance; 98,000 tested, 0.15% active;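 active means growth inhibition above about 50% at one test dose, limit read from the data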;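 further: growth measured after 20 h incubation at 37 °C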
Ecoli tolC: E. coli tolC mutant growth inhibition | growth inhibition, % at 10 µM (by protocol) | AID 573 | E. coli BW25113 tolC mutant growth, OD615 | 65,000 tested, 2.2% active;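 active means growth inhibition at or above a cutoff equal to the mean over every tested compound plus 3 SD, cut at about 60% in these data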;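 further: growth measured after 20 h incubation at 37 °C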
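Signal: optical density read at 615 nm; Assay system: E. coli ΔtolC::kan strain BW25113; Times: 20 h incubation with compound, 37 °C; Dosing: 10 µM final, single dose.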
PostGolgi ctrl: inhibits growth of the yeast control strain; inhibition, % at 10 µM; AID 738; efflux-deficient yeast background strain, growth absorbance A615, 16 h; 98,000 tested, 5% active
PLAP activator: activators of human placental alkaline phosphatase. P05187. purified PLAP enzyme, luminescent substrate read-out; stronger effect = higher value. 96,000 tested, 1.2% active. activation fold at 20 µM; in the data active means activation fold above about 2
* hit, by the source's call. Unless noted, no stated cut-off is given here; in the data, active means inhibition above about 30%; inactive means the rest.

How did CCOCc1cnc(C)nc1NCC(=O)c1c(C)n(C)c2ccc(OC)cc12 do in these assays?
HePTP inh: 3; PostGolgi yeast: 7; E coli WT exp: 8; Ecoli tolC: -7; PostGolgi ctrl: 4; PLAP activator: 0.8

What do the screens show for `CCOC(=O)N1CCN(c2nc(-c3ccc(Cl)cc3)cs2)CC1`?
HePTP inh: 4; PostGolgi yeast: -1; E coli WT exp: 1; Ecoli tolC: 7; PostGolgi ctrl: 7; PLAP activator: 1

How did O=C(NCc1cccnc1)C1c2ccccc2C(=O)N1C1CCCCCC1 (stereo not drawn) do in these assays?
HePTP inh: 9; PostGolgi yeast: -7; E coli WT exp: 0; Ecoli tolC: -2; PostGolgi ctrl: 8; PLAP activator: 0.9

What do the screens show for `N#C/C(=C\c1cn[nH]c1-c1ccc(Cl)cc1)C(=O)NCc1ccccc1`?
PostGolgi yeast: -1; E coli WT exp: -15; PostGolgi ctrl: 21; PLAP activator: 2.1*

What do the screens show for `Cc1ccc(Nc2nc(N)nc(CSCCO)n2)cc1`?
PostGolgi yeast: -2; E coli WT exp: 6; PostGolgi ctrl: -4; PLAP activator: 1

How did COc1ccccc1N1CCN(C(c2cccs2)C(C)NS(=O)(=O)c2ccccc2)CC1 (stereo not drawn) do in these assays?
HePTP inh: -12; PostGolgi yeast: -9; E coli WT exp: -18; Ecoli tolC: 31; PostGolgi ctrl: 7; PLAP activator: 1.5

How did Cc1cccc(C)c1N1C(=O)C2ON(c3ccccc3)C(c3ccncc3)C2C1=O (stereo not drawn) do in these assays?
HePTP inh: -1; PostGolgi yeast: 102*; E coli WT exp: 7; Ecoli tolC: 0; PostGolgi ctrl: 91*; PLAP activator: 1.6

What do the screens show for `O=C(c1ccccc1Oc1ccccc1)N1CCN(c2ccccc2F)CC1`?
PostGolgi yeast: -2; E coli WT exp: -5; PostGolgi ctrl: 33*; PLAP activator: 1.4

What do the screens show for `COc1ccc(C(=O)/C=C\Nc2ccc([N+](=O)[O-])cc2)cc1`?
HePTP inh: -2

What do the screens show for `Cc1sc(NC(=O)CN2CCOCC2)c(C(=O)c2ccccc2)c1C`?
HePTP inh: 5; PostGolgi yeast: 35*; E coli WT exp: 4; PostGolgi ctrl: 7; PLAP activator: 1.2

Results for CC(O)(CS(=O)(=O)Cc1ccc(Cl)cc1)C(=O)Nc1cccc(C(F)(F)F)c1 (stereo not drawn) ?
PostGolgi yeast: -2; E coli WT exp: -6; PostGolgi ctrl: 5; PLAP activator: 1

How did Cc1cccn2c(=O)c(/C=C3\SC(=S)N(Cc4ccco4)C3=O)c(NCCCn3ccnc3)nc12 do in these assays?
HePTP inh: 62*

What do the screens show for `Cc1ccc(C(=O)Nc2ccc3nn(-c4ccc(F)cc4)nc3c2)cc1[N+](=O)[O-]`?
HePTP inh: -8

What do the screens show for `Cn1c(=O)n(CCc2ccccc2)c(=O)c2c1ncn2Cc1ccccc1`?
HePTP inh: -4; PostGolgi yeast: -5; E coli WT exp: 1; Ecoli tolC: 18; PostGolgi ctrl: 38*; PLAP activator: 1

Results for Cc1noc(C)c1CSc1nc2ccccc2c(=O)n1-c1ccc(Cl)cc1 ?
PostGolgi yeast: -6; E coli WT exp: -15; PostGolgi ctrl: 38*; PLAP activator: 1.3

Results for COC(=O)c1cn(NC(=O)c2ccc(OC)c(OC)c2)c(=O)c2ccccc12 ?
PostGolgi yeast: 18; E coli WT exp: -4; PostGolgi ctrl: 0; PLAP activator: 1.1

How did Clc1ccc(Cl)c(-c2nn3c(COc4ccccc4)nnc3s2)c1 do in these assays?
HePTP inh: 10; PostGolgi yeast: -2; E coli WT exp: -1; Ecoli tolC: 96*; PostGolgi ctrl: -2; PLAP activator: 0.9

How did C=CCc1cc(/C=C2\C(=O)NC(=O)N(c3ccc(Br)c(C)c3)C2=O)cc(OC)c1O do in these assays?
HePTP inh: 6

Results for O=C(COc1ccc2ccccc2c1)NNC(=O)Cc1cccc2ccccc12 ?
PostGolgi yeast: 4; E coli WT exp: -6; PostGolgi ctrl: -3; PLAP activator: 1

Results for Oc1c(Cl)cc(Cl)cc1C=Nc1ccc2c(c1)OCCO2 ?
PostGolgi yeast: 0; E coli WT exp: 40; PostGolgi ctrl: 9; PLAP activator: 0.8

How did CC1CCCN(C(=O)c2ccc3c(=O)n(Cc4ccc5c(c4)OCO5)c(=S)[nH]c3c2)C1 (stereo not drawn) do in these assays?
PostGolgi yeast: -1; E coli WT exp: -4; PostGolgi ctrl: 47*; PLAP activator: 1.4

Results for COc1cc2c(cc1NC(=O)CSc1nnc(Cc3cccs3)n1C)oc1ccccc12 ?
HePTP inh: 6; PostGolgi yeast: -9; E coli WT exp: -4; Ecoli tolC: 50; PostGolgi ctrl: 35*; PLAP activator: 1.8

Results for CCOC(=O)C1CCN(C(c2cccnc2)c2c(NC(=O)c3ccco3)sc(C)c2C)CC1 (stereo not drawn) ?
HePTP inh: 6; PostGolgi yeast: 13; E coli WT exp: -11; Ecoli tolC: 77*; PostGolgi ctrl: 26; PLAP activator: 1.2

How did O=C1CC(c2ccccc2F)c2cc3c(cc2N1)CCC3 (stereo not drawn) do in these assays?
PostGolgi yeast: 4; E coli WT exp: -7; PostGolgi ctrl: 30; PLAP activator: 0.9

Results for Cc1ccc2c(c1)cc(CN(Cc1cccs1)C(=O)c1ccco1)c1nnnn12 ?
HePTP inh: 8; PostGolgi yeast: 6; E coli WT exp: -7; Ecoli tolC: 13; PostGolgi ctrl: 42*; PLAP activator: 1.4

How did Cc1cc(F)ccc1S(=O)(=O)Nc1ccccc1C(=O)Nc1ncn[nH]1 do in these assays?
HePTP inh: 7; PostGolgi yeast: 15; E coli WT exp: 8; Ecoli tolC: 18; PostGolgi ctrl: 11; PLAP activator: 2.9*

What do the screens show for `CCOC(=O)Cc1csc(NC(=O)c2csc3c2CCCC3)n1`?
HePTP inh: 9; PostGolgi yeast: -15; E coli WT exp: -36; Ecoli tolC: 64*; PostGolgi ctrl: 2; PLAP activator: 1

What do the screens show for `Nc1c([N+](=O)[O-])cc(Cl)c2c1C(=O)c1ccccc1C2=O`?
HePTP inh: 5

Results for O=C1c2cnc3nc(SCc4cccc(Cl)c4)nn3c2CC2c3ccccc3CCN12 (stereo not drawn) ?
PostGolgi yeast: 16; E coli WT exp: -15; PostGolgi ctrl: 42*; PLAP activator: 1.3

Results for COCCCNc1nc2c(c(=O)[nH]c(=O)n2C)n1CCCc1ccccc1 ?
HePTP inh: 4; PostGolgi yeast: -10; E coli WT exp: 0; Ecoli tolC: -30; PostGolgi ctrl: 7; PLAP activator: 1.1

Results for O=C(Nc1ccccc1-c1ccccc1)c1cccc([N+](=O)[O-])c1 ?
PostGolgi yeast: -2; E coli WT exp: -4; PostGolgi ctrl: 14; PLAP activator: 1.1

What do the screens show for `Cc1cc(C)c2c(=O)[nH]c(SCC(=O)N(C)C)nc2n1`?
PostGolgi yeast: 36*; E coli WT exp: -3; PostGolgi ctrl: 17; PLAP activator: 0.9

How did COc1c2c(nc3occc13)C(CCC(C)(C)O)(OC)C(O)CC2 (stereo not drawn) do in these assays?
HePTP inh: 8; PostGolgi yeast: 23; E coli WT exp: 0; Ecoli tolC: -18; PostGolgi ctrl: 30*; PLAP activator: 1.2

Compound activity (PubChem)
